Assay results reported in ChEMBL document CHEMBL1122459, “4-(Diphenylmethyl)-1-[(imino)methyl]piperidines as gastric antisecretory agents” (J Med Chem, 1983).

Columns and labels:
[1] = target: Muscarinic acetylcholine receptor; test: Displacement of [3H]- quinuclidinyl benzilate from rat brain Muscarinic acetylcholine receptor
Rattus norvegicus [2] = test: Antisecretory activity against acute gastric fistula(AGF) in rat when administered perorally; assay type: functional; conditions: Stomach, po
Procedure, shortened: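 Female Sprague-Dawley rats, 120-160 g, fasted ≥18 h; drug or vehicle (0.5% methocel) po 1 h before surgery. Under ether, fundic fistula tube inserted; first 30-min sample discarded, then two 1-h collections. Volume measured, aliquot titrated to pH 7 with 0.01 N NaOH for total acid output. ED50 = dose for 50% inhibition vs controls, least-squares regression; ≥5 rats/group, ≥3 doses.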

Rattus norvegicus [3] = test: Anticholinergic activity against carbachol induced gastric emptying(GE) in rat when administered perorally; assay type: functional; conditions: Stomach, po
Procedure, shortened: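 Ten 1-mm polystyrene beads placed in stomach by tube 30 min later; carbachol 80 mcg/kg sc at 1 h post-dose; killed 15 min after. Beads left in stomach counted. ED50 = dose giving 50% inhibition of emptying vs controls, by least-squares regression; ≥5 rats/group, ≥3 dose groups.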

Rattus norvegicus [4] = species on record: Rattus norvegicus; test: Relative potency against atropine; assay type: functional
[5] = Ratio between gastric emptying(GE) and acute gastric fistula(AGF); assay type: functional, Stomach
Rattus norvegicus [6] = test: Anticholinergic activity against carbachol-induced gastric emptying (GE) in rat when administered perorally; conditions: Stomach, po
Rattus norvegicus [7] = species on record: Rattus norvegicus; test: animal or person; conditions: Stomach, po

Compound	I50 [1]	ED50 (Rattus norvegicus [2])	ED50 (Rattus norvegicus [3])	Relative Potency (Rattus norvegicus [4])	Ratio [5]	ED50 (Rattus norvegicus [6])	ED50 (Rattus norvegicus [7])
C#CC/N=C/N1CCC(C(c2ccccc2)c2ccccc2)CC1.Cl	1300 nM	5.4 mg/kg	8 mg/kg	0.19	1.48		
Cl.N=CN1CCC(C(c2ccccc2)c2ccccc2)CC1	3 nM	0.34 mg/kg	0.86 mg/kg	81.7	2.53		
C=CC/N=C/N1CCC(C(c2ccccc2)c2ccccc2)CC1	490 nM	10.4 mg/kg	13.2 mg/kg	0.51	1.27		
CCC(=N)N1CCC(C(c2ccccc2)c2ccccc2)CC1	70 nM	54.5 mg/kg	20 mg/kg	3.61	0.37		
CCCCCCCCCC/N=C/N1CCC(C(c2ccccc2)c2ccccc2)CC1	3800 nM	7.8 mg/kg	43.1 mg/kg	0.06	5.52		
CCCCCCC/N=C/N1CCC(C(c2ccccc2)c2ccccc2)CC1.O=C(O)/C=C/C(=O)O	3300 nM	11.5 mg/kg	33.4 mg/kg	0.08	2.9		
CCCCCC/N=C/N1CCC(C(c2ccccc2)c2ccccc2)CC1.O=C(O)/C=C/C(=O)O	1900 nM	8.34 mg/kg	15 mg/kg	0.13	1.8		
CC(C)/N=C/N1CCC(C(c2ccccc2)c2ccccc2)CC1.O=C(O)/C=C/C(=O)O	1600 nM	8.6 mg/kg	15.1 mg/kg	0.15	1.76		
CCCC/N=C/N1CCC(C(c2ccccc2)c2ccccc2)CC1.O=C(O)/C=C/C(=O)O	1600 nM	7.6 mg/kg	10.3 mg/kg	0.15	1.36		
CCCCCCCCC/N=C/N1CCC(C(c2ccccc2)c2ccccc2)CC1.O=C(O)/C=C/C(=O)O	> 10000 nM	10.8 mg/kg	40.4 mg/kg		3.74		
CCCCCCCC/N=C/N1CCC(C(c2ccccc2)c2ccccc2)CC1.O=C(O)/C=C/C(=O)O	8600 nM	10.9 mg/kg	176 mg/kg	0.04	16.15		
CN1[C@@H]2CC[C@H]1C[C@@H](OC(=O)C(CO)c1ccccc1)C2 (stereo partly drawn) [ATROPINE]		0.64 mg/kg	0.35 mg/kg				
CN/C(=N\CCSCc1nc[nH]c1C)NC#N [CIMETIDINE]						160 mg/kg	7.6 mg/kg
